sEH act: increases human soluble epoxide hydrolase activity. 91,000 tested, 0.04% active. AID 717. purified human sEH enzymatic activity, activator screen. activation, % at 2 µM. P34913; in the data active = activation above about 37%
Target sequence (P34913 whole entry, looked up): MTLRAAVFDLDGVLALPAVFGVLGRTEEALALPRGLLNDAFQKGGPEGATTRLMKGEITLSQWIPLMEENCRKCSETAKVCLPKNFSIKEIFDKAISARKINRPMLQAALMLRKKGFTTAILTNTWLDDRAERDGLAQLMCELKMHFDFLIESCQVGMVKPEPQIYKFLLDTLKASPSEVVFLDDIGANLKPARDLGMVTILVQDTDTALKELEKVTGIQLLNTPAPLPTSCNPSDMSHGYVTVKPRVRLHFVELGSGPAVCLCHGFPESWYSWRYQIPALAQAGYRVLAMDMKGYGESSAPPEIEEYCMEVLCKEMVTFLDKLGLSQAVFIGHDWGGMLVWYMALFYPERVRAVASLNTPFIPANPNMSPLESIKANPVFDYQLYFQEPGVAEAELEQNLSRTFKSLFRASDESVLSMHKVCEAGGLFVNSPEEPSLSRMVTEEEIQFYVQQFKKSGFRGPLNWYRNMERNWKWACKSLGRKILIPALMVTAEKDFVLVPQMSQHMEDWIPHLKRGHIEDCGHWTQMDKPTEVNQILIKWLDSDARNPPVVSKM
ERa coact pot: enhances coactivator binding to human estrogen receptor alpha. P03372. TR-FRET ERalpha-LBD/SRC-Cy5 coactivator binding, 2 h; 100 = basal binding, no effect. coactivator binding (% of control), % at 25.6 µM. 86,000 tested, 1.3% active; in the data active = activity above about 200%;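 also: binding measured in presence of low estradiol as agonist stimulus; 0% = peptide alone without receptor and 100% = receptor with peptide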
sEH inh: blocks human soluble epoxide hydrolase activity | AID 707 | 91,000 tested, 0.34% active | recombinant human sEH enzymatic activity assay | inhibition, % at 2 µM; in the data active = inhibition above about 80%
ERa coact inh: ER-alpha (human) coactivator binding inhibition | inhibition, % at 25.6 µM | 86,000 tested, 1.7% active | P03372 | TR-FRET ER-alpha LBD / SRC-1 peptide, estradiol-bound | AID 629; in the data active = inhibition above about 50%;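 also: 0% = receptor plus peptide control and 100% = peptide only without receptor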
ERb SRC1 inh: blocks coactivator binding to human estrogen receptor beta. Q92731. TR-FRET ER-beta LBD / SRC1-Cy5 peptide binding; receptor agonist-loaded with 1 µM estradiol. inhibition, % at 25.6 µM. 86,000 tested, 1.3% active. AID 633;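 active = compounds whose percent inhibition of the receptor-coactivator binding signal exceeds about 50% in the single-dose screen, limit read from the data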;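 also: 0% = receptor plus peptide wells without compound and 100% = peptide-only wells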
HIV Rev-RRE inh: inhibitors of HIV-1 Rev-RRE RNA interaction. Rev peptide-RRE RNA binding, FRET. inhibition, % at 8 µM. 97,000 tested, 0.79% active. AID 704;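 active = inhibition above the screen-wide mean plus 3 SD, cut at about 35% in these data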;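 also: 0% = median DMSO wells and 100% = median Neomycin B control wells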
Target sequence (P05866 whole entry, looked up): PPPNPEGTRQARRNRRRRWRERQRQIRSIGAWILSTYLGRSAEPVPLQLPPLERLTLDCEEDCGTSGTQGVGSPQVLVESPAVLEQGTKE
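Test system – labelled RRE RNA duplex and labelled Rev peptide · Signal – fluorescein-to-Cy5 FRET, 480 nm excitation · Evaluation – % inhibition of FRET ratio versus controls · Benchmarks – DMSO low control, neomycin B high control · Incubation – 5 min RNA-compound premix plus 15 min binding step, 25 °C · Medium – HEPES pH 7.5 salt buffer with EDTA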
Starred values were filed as active, the others as inactive; x = no result shown; [ ] = another dose, or the depositor's remark. Shown are actives, neighbours in structure and some others; about 3.5% of the full set was active somewhere.

SMILES | sEH act | ERa coact pot | sEH inh | ERa coact inh | ERb SRC1 inh | HIV Rev-RRE inh
c1ccc(-n2c(-c3ccco3)nnc2-c2ccco2)cc1 | 4.1 | 107.5 | -6.5 | -3.8 | 0.0 | -3.0
COc1ccc(NC(=O)[C@@H]2[C@@H]3C(=O)N(C4CCCCC4)C(=O)[C@@H]3C3c4ccccc4C=CN32)cc1 (some centres not stated) | x | 99.3 | x | -25.2 | 0.3 | 27.6
O=C(COC(=O)c1ccccc1NC(=O)c1ccco1)NCC1CCCCC1 | -74.3 | x | 74.5 | x | x | 7.9
CCOC(=O)c1ccc(N2C(=O)C3C(C2=O)C(C(=O)c2ccc(Cl)cc2)N2CCCC32)cc1 (configuration not stated) | 1.6 | 124.6 | -0.6 | 0.3 | 5.0 | 65.6*
COn1c(C)c(C(C)=O)c2c3nonc3ccc21 | -6.0 | 119.2 | 5.5 | -4.8 | -4.4 | 15.1
Cc1ccc(C2=NNC(C(O)C(O)C(O)CO)S2)cc1 (configuration not stated) | -4.0 | x | 5.5 | x | x | -2.1
Cc1ccc(NC(=O)NC2CCN(S(=O)(=O)c3ccc(F)cc3)CC2)cc1 | -83.9 | 91.4 | 84.8* | -12.5 | -17.1 | 6.9
COCCn1c(C)cc(C(=O)CSc2nc(C)nc3sc4c(c23)CCC4)c1C | 5.3 | 369.9*[fluorescence artefact?] | -2.7 | -6.2 | 6.8 | -5.2
N#Cc1c(N)oc(-c2ccc3c(c2)OCO3)c1-c1ccc2c(c1)OCO2 | -0.2 | 30.4 | 1.8 | 72.7* | 72.8* | 14.1
O=C(COc1ccccc1)N1CCN(C(=O)c2ccco2)CC1 | 18.7 | 110.8 | -18.6 | 1.7 | 2.0 | 5.4
CCOC(=O)CC1=C(C(=O)OCC)C(c2cccs2)C(C#N)=C(N)O1 (configuration not stated) | -8.5 | 90.6 | 6.9 | 93.3*[fluorescence artefact?] | -2.0 | -1.6
CC1=NOC(=O)/C1=C/c1ccc(-c2ccc(Cl)cc2)o1 | 4.1 | 43.8 | -5.1 | 64.4*[fluorescence artefact?] | 8.1 | 10.3
CCOC(=O)c1sc2nc(CC(=O)OC)nc(NCc3ccco3)c2c1C | 14.5 | 102.0 | -15.4 | 20.9 | 17.3 | 38.8*
O=C(CSc1oc(-c2ccc(F)cc2)nc1S(=O)(=O)c1ccc(F)cc1)NCC1CCCO1 (configuration not stated) | 5.8 | 85.7 | -5.0 | 15.4 | 16.2 | 1.3
Clc1ccc(-c2cn3nc4c(nc3n2)CCCC4)cc1 | 0.8 | 111.9 | -3.1 | 1.2 | 12.8 | 37.6*
O=C(NCc1ccco1)c1ccc(Cn2c(=O)c3sccc3n(Cc3cccc(F)c3)c2=O)cc1 | -5.8 | 141.6 | 6.4 | 57.3*[fluorescence artefact?] | 25.5 | 1.2
O=C(COC(=O)c1ccccc1NC(=O)c1ccco1)NCCC1=CCCCC1 | x | 112.2 | x | -4.6 | 98.4*[fluorescence artefact?] | x
COc1ccc(N2CSC3=C(C#N)C(c4cccs4)CC(=O)N3C2)cc1 (configuration not stated) | -9.8 | 69.2 | 11.3 | 54.1*[fluorescence artefact?] | 41.2 | 2.3
N#Cc1c(N)c(C(=O)c2ccccc2)n2c1CCCC2 | -5.7 | 102.1 | 8.4 | -4.8 | -2.6 | 3.3
COc1cc2c3nnc(-c4ccc(F)cc4)c-3cn(Cc3cccc(C)c3)c2cc1OC | 10.0 | 366.3*[fluorescence artefact?] | -11.1 | 18.3 | 29.4 | 20.4
COCCn1c(C)cc(C(=O)CSc2ccc3ccccc3n2)c1C | -9.3 | x | 9.1 | x | x | -4.3
CCCCCC(=O)N1CCCC(c2nc(-c3ccc(OC)cc3)no2)C1 (configuration not stated) | -6.9 | 91.8 | 5.4 | -1.0 | 0.5 | 10.9
Cc1cccc(NC(=O)N2CCC(c3nc4ccccc4o3)CC2)c1 | x | 123.3 | x | -12.9 | -4.2 | x
O=C(Nc1ccc2oc(-c3cccc4ccccc34)nc2c1)c1ncn[nH]1 | 5.3 | x | -4.0 | x | x | 0.7
CCCCN(CC)C(=O)CSc1nc2ccccc2c(=O)n1CC1COc2ccccc2O1 (configuration not stated) | 12.8 | 122.1 | -14.5 | 1.9 | 10.9 | 0.0
SMILES | sEH act | ERa coact pot | sEH inh | ERa coact inh | ERb SRC1 inh | HIV Rev-RRE inh
Cc1ccc(-c2nnc(-c3ccc(NC(=O)c4ccco4)cc3)o2)cc1 | -0.5 | 455.0* | 4.2 | 21.8 | 12.4 | -0.6
CC(=O)c1cc(NC(=O)c2ccc(Cl)cc2)c(=O)oc1/C=C/N(C)C | 0.1 | x | 0.4 | x | x | 129.5*[fluorescence artefact?]
CCOCCCNC(=O)C1CCC(CNS(=O)(=O)c2cccc3nsnc23)CC1 (configuration not stated) | x | 108.0 | x | 0.0 | -1.5 | x
COc1ccc(OC)c(NC(=O)C2CCN(Cc3cnn(-c4ccccc4)c3-n3cccc3)CC2)c1 | -7.5 | 214.5* | 6.3 | -3.8 | -8.7 | 1.6
O=C(Nc1cccnc1N1CCOCC1)c1cc2ccccc2oc1=O | x | 120.8 | x | -3.5 | -12.6 | x
O=c1cc(CN2CCN(c3cccc(Cl)c3)CC2)c2cc(O)c(-c3ccccc3)cc2o1 | -7.4 | x | 4.6 | x | x | 4.8
N#Cc1c(N)nc2c(c1-c1ccncc1)CCCCCC2 | -36.1 | 100.8 | 36.9 | 6.7 | -7.3 | -0.3
CCN(c1ccccc1)S(=O)(=O)c1ccc2[nH]cc(C(=O)NCCOC)c(=O)c2c1 | -1.6 | 45.8 | 0.9 | 50.3* | 22.4 | 8.8
Cc1ccc2oc(=O)c3cc(C(=O)N4CCN(c5ncccn5)CC4)sc3c2c1 | x | 141.6 | x | 74.2*[fluorescence artefact?] | 29.1 | x
CC1Cc2ccccc2N1C(=O)CSc1nnc(-c2ccc(S(=O)(=O)N3CCCC3)cc2)o1 (configuration not stated) | 4.0 | 373.7* | -2.8 | 7.0 | 13.2 | 0.7
O=C1NCCN1CCNS(=O)(=O)c1ccc2ccccc2c1 | -3.8 | 122.4 | 5.2 | 58.3*[fluorescence artefact?] | -8.5 | 4.8
CCCC(=O)Nc1ccc(-c2nc3cc(C)c(C)cc3o2)cc1 | -1.4 | 167.6 | 1.0 | 69.3*[fluorescence artefact?] | 43.1 | 33.8
COc1ccc(C(=O)n2nnc3ccccc32)cc1Br | 5.2 | 103.7 | -2.6 | -11.9 | -11.2 | 6.2
CCCCn1c(NC(=O)CC)c(C#N)c2nc3ccccc3nc21 | 6.5 | 221.2*[fluorescence artefact?] | -6.5 | 72.1* | 43.0 | 11.7
CC(=O)Oc1ccc2ccccc2c1C(NC(=O)Cc1ccccc1)c1ccccc1 (configuration not stated) | -5.9 | x | 4.9 | x | x | 1.3
Cc1c(-n2cc(C(=O)c3ccccc3O)cc(C#N)c2=O)c(=O)n(-c2ccccc2)n1C | -8.2 | 106.7 | 6.0 | -5.3 | 0.7 | 57.2*
COc1ccc(N2Cc3cccc(C(=O)N4CCN(C(=O)c5ccco5)CC4)c3C2=O)cc1 | -9.4 | 83.5 | 7.0 | 70.6* | 68.1* | -15.7
NC(=O)SC/C(=N\S(=O)(=O)c1ccccc1)Nc1ccccc1 | 5.4 | 96.6 | -6.2 | -0.5 | 97.5*[fluorescence artefact?] | 3.5
O=C1c2cccc3cccc(c23)C(=O)N1c1ccc2ncccc2c1 | 1.8 | 171.6 | -1.9 | 71.0*[fluorescence artefact?] | 23.5 | 5.7
Cc1ccc2oc(-c3ccc(NC(=O)c4ccc5c(c4)OCO5)cc3)nc2c1 | -2.8 | x | 2.8 | x | x | 10.7
CCOC(=O)N1CCN(C(=O)CN(c2cccc(C(F)(F)F)c2)S(C)(=O)=O)CC1 | x | 127.3 | x | -2.3 | -1.9 | 1.8
Cc1ccc(C=Nc2ccc(N(C)C)cc2)o1 | 11.0 | 114.1 | -13.4 | 24.7 | 88.8*[fluorescence artefact?] | -15.2
CN(C)c1ccc(/C=C/c2cc[n+](C)cc2)cc1 | 7.5 | 105.7 | -10.7 | -29.6 | -14.5 | 49.0*[fluorescence artefact?]
COc1ccc(N2CSC3=C(C#N)C(c4cc(OC)c(OC)cc4OC)CC(=O)N3C2)c(OC)c1 (configuration not stated) | -14.6 | 101.0 | 13.5 | 54.8*[fluorescence artefact?] | -9.7 | 17.4
O=C(COC(=O)c1cccnc1Nc1ccccc1F)NCCN1C(=O)CSC1=O | 5.1 | x | -6.0 | x | x | 6.6

Compound activity: PubChem BioAssay, several laboratories
